# Activity calls are given as the source filed them. The rule behind the calls is not given here.
# How the values were obtained:
# [1] = target: Ephrin type-A receptor 5 (Homo sapiens) (UniProt P54756); experiment: Activity of human EphA5 kinase at 1 uM
# How it was run: (§1)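 Single-point kinase profiling: each kinase in a 226-kinase panel tested with compound at 1 μM and ATP at 10 μM in every assay, run by an external screening service.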
# [2] = target: Tyrosine-protein kinase Fes/Fps (Homo sapiens) (UniProt P07332); experiment: Activity of human Fes kinase at 1 uM; how it was run: as §1
# [3] = target: G protein-coupled receptor kinase 5 (Homo sapiens) (UniProt P34947); experiment: Activity of human GRK5 kinase at 1 uM; how it was run: as §1
# [4] = target: Mitogen-activated protein kinase 8 (Homo sapiens) (UniProt P45983); experiment: Activity of human JNK1-alpha-1 kinase at 1 uM; how it was run: as §1
# [5] = target: Serine/threonine-protein kinase STK11 (Homo sapiens) (UniProt Q15831); experiment: Activity of human LKB1 kinase at 1 uM
# [6] = target: Tyrosine-protein kinase Lyn (Homo sapiens) (UniProt P07948); experiment: Activity of human Lyn kinase at 1 uM; how it was run: as §1
# [7] = target: Maternal embryonic leucine zipper kinase (Homo sapiens) (UniProt Q14680); experiment: Activity of human MELK kinase at 1 uM; how it was run: as §1
# [8] = target: Myosin light chain kinase, smooth muscle (Homo sapiens) (UniProt Q15746); experiment: Activity of human MLCK kinase at 1 uM
# [9] = target: Serine/threonine-protein kinase MRCK beta (Homo sapiens) (UniProt Q9Y5S2); experiment: Activity of human MRCKbeta kinase at 1 uM
# [10] = target: Serine/threonine-protein kinase 3 (Homo sapiens) (UniProt Q13188); experiment: Activity of human MST2 kinase at 1 uM
# [11] = target: Serine/threonine-protein kinase Nek6 (Homo sapiens) (UniProt Q9HC98); experiment: Activity of human NEK6 kinase at 1 uM
# How it was run: (§2)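 Single-point screen in a 226-kinase panel run by an outside service. Test compound at 1 μM with ATP at 10 μM in every assay. Other assay conditions are not given.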
# [12] = target: Serine/threonine-protein kinase NLK (Homo sapiens) (UniProt Q9UBE8); experiment: Activity of human NLK kinase at 1 uM; how it was run: as §2
# [13] = target: RAC-beta serine/threonine-protein kinase (Homo sapiens) (UniProt P31751); experiment: Activity of human PKBbeta kinase at 1 uM; how it was run: as §2
# [14] = target: Protein kinase C delta type (Homo sapiens) (UniProt Q05655); experiment: Activity of human PKCdelta kinase at 1 uM; how it was run: as §1
# [15] = target: MAP kinase-activated protein kinase 5 (Homo sapiens) (UniProt Q8IW41); experiment: Activity of human PRAK kinase at 1 uM; how it was run: as §2
# [16] = target: cAMP-dependent protein kinase catalytic subunit PRKX (Homo sapiens) (UniProt P51817); experiment: Activity of human PrKX kinase at 1 uM; how it was run: as §2
# [17] = target: Proto-oncogene tyrosine-protein kinase receptor Ret (Homo sapiens) (UniProt P07949); experiment: Activity of human Ret kinase at 1 uM
# How it was run: (§3)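 Single-concentration screen across a 226-kinase panel run by an outside provider; test compound at 1 μM with 10 μM ATP in every assay. Other conditions not detailed.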
# [18] = target: Rho-associated protein kinase 1 (Homo sapiens) (UniProt Q13464); experiment: Activity of human ROCK1 kinase at 1 uM; how it was run: as §2
# [19] = target: Rho-associated protein kinase 2 (Rattus norvegicus) (UniProt Q62868); experiment: Activity of rat ROCK2 kinase at 1 uM; how it was run: as §2
# [20] = target: Tyrosine-protein kinase receptor TYRO3 (Homo sapiens) (UniProt Q06418); experiment: Activity of human Rse kinase at 1 uM; how it was run: as §3
# [21] = target: Serine/threonine-protein kinase Sgk1 (Homo sapiens) (UniProt O00141); experiment: Activity of human SGK kinase at 1 uM; how it was run: as §2
# [22] = target: Tyrosine-protein kinase CSK (Homo sapiens) (UniProt P41240); experiment: Activity of human CSK kinase at 1 uM; how it was run: as §1
# [23] = target: Death-associated protein kinase 2 (Homo sapiens) (UniProt Q9UIK4); experiment: Activity of human DAPK2 kinase at 1 uM; how it was run: as §1
# [24] = target: Discoidin domain-containing receptor 2 (Homo sapiens) (UniProt Q16832); experiment: Activity of human DDR2 kinase at 1 uM
# [25] = target: Mitogen-activated protein kinase 10 (Homo sapiens) (UniProt P53779); experiment: Activity of human JNK3 kinase at 1 uM; how it was run: as §1
# [26] = target: Tyrosine-protein kinase Lck (Homo sapiens) (UniProt P06239); experiment: Activity of human Lck kinase at 1 uM; how it was run: as §1
# [27] = target: Serine/threonine-protein kinase WNK3 (Homo sapiens) (UniProt Q9BYP7); experiment: Activity of human WNK3 kinase at 1 uM; how it was run: as §2
# [28] = target: Tyrosine-protein kinase ABL2 (Mus musculus) (UniProt Q4JIM5); experiment: Activity of mouse Arg kinase at 1 uM; how it was run: as §3
# [29] = Inhibition of CDK2E by radioactive flashplate assay
# [30] = target: Mitogen-activated protein kinase kinase kinase 5 (Homo sapiens) (UniProt Q99683); experiment: Activity of human ASK1 kinase at 1 uM
# [31] = target: Protein-tyrosine kinase 6 (Homo sapiens) (UniProt Q13882); experiment: Activity of human BRK kinase at 1 uM
# Homo sapiens = species: Homo sapiens; experiment: Activity of human CaMK1 kinase at 1 uM
# [32] = target: Casein kinase I isoform gamma-3 (Homo sapiens) (UniProt Q9Y6M4); experiment: Activity of human CK1gamma3 kinase at 1 uM; how it was run: as §1
# [33] = target: Casein kinase I isoform delta (Homo sapiens) (UniProt P48730); experiment: Activity of human CK1delta kinase at 1 uM; how it was run: as §1
# PC-3 [34] = experiment: Induction of apoptosis in human PC3 cells assessed as PARP cleavage at 0.25 uM after 48 hrs by Western blot method; assay type: functional, cell-based
# PC-3 [35] = experiment: Induction of apoptosis in human PC3 cells assessed as PARP cleavage at 1 uM after 24 hrs by Western blot method; assay type: functional, cell-based
# PC-3 [36] = experiment: Induction of apoptosis in human PC3 cells assessed as PARP cleavage at 1 uM after 48 hrs by Western blot method; assay type: functional, cell-based
# PC-3 [37] = experiment: Induction of apoptosis in human PC3 cells assessed as PARP cleavage at 4 uM after 48 hrs by Western blot method; assay type: functional, cell-based
# Calu-6 = experiment: Antiproliferative activity against human Calu6 cells after 96 hrs by BrdU cell proliferation ELISA; assay type: functional, cell-based; details: Calu-6, 96 h
# How it was run: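 BrdU incorporation proliferation assay on cultured human tumor lines; IC50 values derived from growth inhibition.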
# [38] = target: Ephrin type-B receptor 1 (Homo sapiens) (UniProt P54762); experiment: Inhibition of EphB1 kinase at 1 uM
# How it was run: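 Single-point screen within a 226-kinase panel, with compound at 1 μM and ATP at 10 μM in all assays.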
# PC-3 [39] = experiment: Cell cycle arrest in human PC3 cells by accumulation at G2/M phase at 1 uM after 24 hrs by flow cytometry relative to control; assay type: functional
# How it was run: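 DNA content profiles by flow cytometry of PC-3 prostate tumor cells exposed to drug diluted in DMSO for 24 or 48 h. Phase distribution was compared with DMSO-treated control cells.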
# [40] = target: Mitogen-activated protein kinase 1 (ERK2) (Mus musculus) (UniProt P63085); experiment: Activity of mouse MAPK2 kinase at 1 uM
# Ephrin type-B receptor 1 (Homo sapiens), sequence (P54762 whole entry): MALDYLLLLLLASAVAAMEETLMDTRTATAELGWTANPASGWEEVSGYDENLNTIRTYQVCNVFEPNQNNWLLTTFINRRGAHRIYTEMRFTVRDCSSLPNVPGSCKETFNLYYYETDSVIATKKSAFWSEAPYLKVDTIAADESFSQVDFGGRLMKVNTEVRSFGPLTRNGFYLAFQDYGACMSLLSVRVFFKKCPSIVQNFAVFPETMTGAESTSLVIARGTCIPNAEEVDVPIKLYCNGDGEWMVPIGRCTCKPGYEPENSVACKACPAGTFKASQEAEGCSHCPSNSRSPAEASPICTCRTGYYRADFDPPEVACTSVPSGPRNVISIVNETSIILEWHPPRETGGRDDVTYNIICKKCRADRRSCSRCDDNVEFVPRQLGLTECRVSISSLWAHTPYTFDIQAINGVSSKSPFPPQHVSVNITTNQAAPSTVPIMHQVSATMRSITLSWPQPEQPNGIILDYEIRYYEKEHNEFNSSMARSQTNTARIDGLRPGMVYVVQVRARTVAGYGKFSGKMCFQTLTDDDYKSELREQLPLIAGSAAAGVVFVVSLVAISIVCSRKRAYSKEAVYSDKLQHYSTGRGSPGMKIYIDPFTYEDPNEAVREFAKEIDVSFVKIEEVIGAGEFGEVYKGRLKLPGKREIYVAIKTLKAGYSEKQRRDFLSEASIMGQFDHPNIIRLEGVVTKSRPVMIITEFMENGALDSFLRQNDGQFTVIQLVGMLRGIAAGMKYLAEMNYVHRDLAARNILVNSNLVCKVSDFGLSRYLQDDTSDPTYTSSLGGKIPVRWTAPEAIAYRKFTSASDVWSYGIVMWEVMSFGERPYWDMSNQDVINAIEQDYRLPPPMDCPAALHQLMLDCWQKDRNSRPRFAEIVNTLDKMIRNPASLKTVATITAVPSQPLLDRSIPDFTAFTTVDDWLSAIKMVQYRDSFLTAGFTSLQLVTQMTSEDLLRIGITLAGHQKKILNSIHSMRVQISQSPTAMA
# Serine/threonine-protein kinase Nek6 (Homo sapiens), sequence (Q9HC98 whole entry): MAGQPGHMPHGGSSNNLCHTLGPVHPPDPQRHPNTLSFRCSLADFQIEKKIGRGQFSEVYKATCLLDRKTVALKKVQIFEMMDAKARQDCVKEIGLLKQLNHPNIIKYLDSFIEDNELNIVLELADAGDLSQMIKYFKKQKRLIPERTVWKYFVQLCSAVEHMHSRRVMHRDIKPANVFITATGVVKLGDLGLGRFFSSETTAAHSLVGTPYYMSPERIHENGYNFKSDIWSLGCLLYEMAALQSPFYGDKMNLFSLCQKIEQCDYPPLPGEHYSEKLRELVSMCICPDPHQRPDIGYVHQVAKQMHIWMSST
# MAP kinase-activated protein kinase 5 (Homo sapiens), sequence (Q8IW41 whole entry): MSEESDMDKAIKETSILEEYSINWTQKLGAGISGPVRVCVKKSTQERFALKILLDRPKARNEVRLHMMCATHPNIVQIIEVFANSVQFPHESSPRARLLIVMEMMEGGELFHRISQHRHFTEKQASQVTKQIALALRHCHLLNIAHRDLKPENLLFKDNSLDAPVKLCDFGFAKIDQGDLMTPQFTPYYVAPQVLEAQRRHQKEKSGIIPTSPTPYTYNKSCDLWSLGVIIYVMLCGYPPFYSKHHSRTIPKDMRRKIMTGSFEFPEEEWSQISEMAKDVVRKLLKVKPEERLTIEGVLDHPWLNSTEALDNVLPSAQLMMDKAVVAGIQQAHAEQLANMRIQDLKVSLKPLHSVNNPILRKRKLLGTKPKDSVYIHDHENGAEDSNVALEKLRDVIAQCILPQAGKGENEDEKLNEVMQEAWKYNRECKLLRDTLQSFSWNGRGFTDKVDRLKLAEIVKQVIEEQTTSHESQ
# Mitogen-activated protein kinase 10 (Homo sapiens), sequence (P53779 whole entry): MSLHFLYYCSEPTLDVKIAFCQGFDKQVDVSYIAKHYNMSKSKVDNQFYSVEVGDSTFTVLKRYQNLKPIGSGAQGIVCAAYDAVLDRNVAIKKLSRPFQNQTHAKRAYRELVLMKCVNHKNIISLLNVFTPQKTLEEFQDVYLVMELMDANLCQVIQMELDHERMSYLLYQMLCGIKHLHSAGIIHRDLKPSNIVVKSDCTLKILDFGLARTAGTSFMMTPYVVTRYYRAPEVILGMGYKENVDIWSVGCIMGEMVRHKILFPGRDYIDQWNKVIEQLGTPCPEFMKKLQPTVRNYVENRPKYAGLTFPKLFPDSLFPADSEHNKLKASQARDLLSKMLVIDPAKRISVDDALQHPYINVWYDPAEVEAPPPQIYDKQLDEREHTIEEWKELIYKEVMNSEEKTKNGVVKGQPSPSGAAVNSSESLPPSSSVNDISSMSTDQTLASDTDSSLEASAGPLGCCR
# Serine/threonine-protein kinase 3 (Homo sapiens), sequence (Q13188 whole entry): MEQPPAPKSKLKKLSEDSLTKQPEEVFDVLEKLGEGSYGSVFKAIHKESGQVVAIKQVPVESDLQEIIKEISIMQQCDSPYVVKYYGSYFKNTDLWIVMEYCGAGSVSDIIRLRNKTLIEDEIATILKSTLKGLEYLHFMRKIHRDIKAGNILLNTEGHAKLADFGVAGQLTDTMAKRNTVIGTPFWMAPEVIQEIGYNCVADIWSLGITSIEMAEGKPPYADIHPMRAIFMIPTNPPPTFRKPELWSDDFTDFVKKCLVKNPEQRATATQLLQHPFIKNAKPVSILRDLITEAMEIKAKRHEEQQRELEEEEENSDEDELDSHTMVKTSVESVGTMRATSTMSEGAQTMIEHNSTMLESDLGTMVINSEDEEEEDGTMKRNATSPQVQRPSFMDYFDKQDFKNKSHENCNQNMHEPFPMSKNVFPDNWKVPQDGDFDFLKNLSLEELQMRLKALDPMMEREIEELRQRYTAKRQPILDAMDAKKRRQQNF
# cAMP-dependent protein kinase catalytic subunit PRKX (Homo sapiens), sequence (P51817 whole entry): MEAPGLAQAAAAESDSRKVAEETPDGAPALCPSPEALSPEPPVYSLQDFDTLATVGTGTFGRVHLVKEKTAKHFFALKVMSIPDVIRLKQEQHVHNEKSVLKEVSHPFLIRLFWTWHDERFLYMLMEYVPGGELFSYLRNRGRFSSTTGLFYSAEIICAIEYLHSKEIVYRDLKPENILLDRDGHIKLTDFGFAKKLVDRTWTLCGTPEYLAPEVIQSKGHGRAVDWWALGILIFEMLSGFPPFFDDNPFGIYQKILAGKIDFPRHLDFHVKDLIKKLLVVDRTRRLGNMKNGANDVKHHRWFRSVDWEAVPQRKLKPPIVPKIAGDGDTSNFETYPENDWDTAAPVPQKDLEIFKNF
# Myosin light chain kinase, smooth muscle (Homo sapiens), sequence (Q15746 whole entry): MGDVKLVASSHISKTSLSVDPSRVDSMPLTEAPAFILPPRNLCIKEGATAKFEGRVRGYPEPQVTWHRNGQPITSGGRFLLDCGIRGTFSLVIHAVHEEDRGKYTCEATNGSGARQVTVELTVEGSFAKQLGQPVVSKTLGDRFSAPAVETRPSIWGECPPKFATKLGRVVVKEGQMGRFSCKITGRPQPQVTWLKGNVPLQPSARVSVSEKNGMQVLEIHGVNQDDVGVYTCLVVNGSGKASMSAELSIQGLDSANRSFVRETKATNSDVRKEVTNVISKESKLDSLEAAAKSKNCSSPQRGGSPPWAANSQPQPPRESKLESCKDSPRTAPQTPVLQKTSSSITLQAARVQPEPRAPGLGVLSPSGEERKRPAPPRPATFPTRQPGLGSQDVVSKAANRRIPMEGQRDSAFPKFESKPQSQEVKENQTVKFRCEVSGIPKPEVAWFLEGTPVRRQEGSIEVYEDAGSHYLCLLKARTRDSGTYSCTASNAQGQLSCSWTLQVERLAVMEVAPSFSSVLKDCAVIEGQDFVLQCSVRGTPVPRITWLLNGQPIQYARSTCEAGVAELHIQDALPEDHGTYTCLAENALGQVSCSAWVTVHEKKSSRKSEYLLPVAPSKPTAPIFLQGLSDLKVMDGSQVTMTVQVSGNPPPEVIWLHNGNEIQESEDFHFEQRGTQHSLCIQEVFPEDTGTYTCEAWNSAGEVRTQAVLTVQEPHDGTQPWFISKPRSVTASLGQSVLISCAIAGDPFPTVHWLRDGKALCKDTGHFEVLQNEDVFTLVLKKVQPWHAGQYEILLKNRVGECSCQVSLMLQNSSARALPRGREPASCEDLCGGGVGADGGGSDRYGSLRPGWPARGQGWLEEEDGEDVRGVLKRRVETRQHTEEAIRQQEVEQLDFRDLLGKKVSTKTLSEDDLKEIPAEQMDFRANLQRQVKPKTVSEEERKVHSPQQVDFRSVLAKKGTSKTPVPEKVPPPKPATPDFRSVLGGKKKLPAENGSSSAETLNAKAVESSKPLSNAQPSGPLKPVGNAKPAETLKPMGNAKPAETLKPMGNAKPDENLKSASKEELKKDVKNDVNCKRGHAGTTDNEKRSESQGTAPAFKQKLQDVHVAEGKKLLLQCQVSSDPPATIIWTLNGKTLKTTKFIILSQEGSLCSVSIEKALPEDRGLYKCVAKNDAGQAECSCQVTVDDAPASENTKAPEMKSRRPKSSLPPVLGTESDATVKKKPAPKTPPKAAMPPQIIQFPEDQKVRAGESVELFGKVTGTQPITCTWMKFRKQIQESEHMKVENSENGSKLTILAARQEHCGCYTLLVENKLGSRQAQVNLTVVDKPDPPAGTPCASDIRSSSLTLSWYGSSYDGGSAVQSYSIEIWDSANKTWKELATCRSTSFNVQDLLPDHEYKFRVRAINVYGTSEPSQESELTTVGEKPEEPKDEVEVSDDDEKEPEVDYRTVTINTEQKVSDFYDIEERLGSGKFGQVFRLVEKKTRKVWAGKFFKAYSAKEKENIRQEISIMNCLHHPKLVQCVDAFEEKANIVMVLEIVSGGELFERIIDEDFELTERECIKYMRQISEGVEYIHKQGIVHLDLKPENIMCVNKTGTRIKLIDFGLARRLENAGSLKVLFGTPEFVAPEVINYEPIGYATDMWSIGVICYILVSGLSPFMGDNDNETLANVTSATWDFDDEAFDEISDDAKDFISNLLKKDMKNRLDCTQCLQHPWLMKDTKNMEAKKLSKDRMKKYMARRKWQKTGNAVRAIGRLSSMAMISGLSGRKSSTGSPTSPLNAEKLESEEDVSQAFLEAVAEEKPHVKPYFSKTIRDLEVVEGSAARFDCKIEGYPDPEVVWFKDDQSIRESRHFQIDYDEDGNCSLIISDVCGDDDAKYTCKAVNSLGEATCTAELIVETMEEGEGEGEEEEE
smiles,measurement,setting,value
O=C(O)c1ccc(Nc2ncc3c(n2)-c2ccc(Cl)cc2C(c2c(F)cccc2F)=NC3)cc1 [MLN-8054],Activity,[1],80%
same,Activity,[2],133%
same,Activity,[3],109%
same,Activity,[4],122%
same,Activity,[5],101%
same,Activity,[6],46%
same,Activity,[7],79%
same,Activity,[8],95%
same,Activity,[9],107%
same,Activity,[10],100%
same,Activity,[11],92%
same,Activity,[12],104%
same,Activity,[13],104%
same,Activity,[14],109%
same,Activity,[15],110%
same,Activity,[16],99%
same,Activity,[17],80%
same,Activity,[18],120%
same,Activity,[19],92%
same,Activity,[20],56%
same,Activity,[21],99%
same,Activity,[22],105%
same,Activity,[23],103%
same,Activity,[24],87%
same,Activity,[25],125%
same,Activity,[26],59%
same,Activity,[27],88%
same,Activity,[28],63%
same,IC50,[29],> 100000 nM
same,Activity,[30],120%
same,Activity,[31],104%
same,Activity,Homo sapiens,98%
same,Activity,[32],113%
same,Activity,[33],129%
same,Activity,PC-3 [34],Active
same,Activity,PC-3 [35],Active
same,Activity,PC-3 [36],Active
same,Activity,PC-3 [37],Active
same,IC50,Calu-6,220 nM
same,inhibition,[38],65%
same,Activity,PC-3 [39],45.4%
same,Activity,[40],105%

# Reference: ChEMBL document CHEMBL1147076, “Antitumor activity of MLN8054, an orally active small-molecule inhibitor of Aurora A kinase” (Proc Natl Acad Sci U S A, 2007)
